According to ChEMBL document CHEMBL1126061, “Cyclic RGD peptide analogues as antiplatelet antithrombotics” (J Med Chem, 1992):
*1 amine or outer side, *2 acyl side, *3 side chain or, on linkers, in order; H or OH if unused. Where a SMILES comes first, the peptide text is derived from it. Bridges are numbered along the chain shown (N, C = ends). [ ]: non-standard residue; d: D form. Cys(O)(CH2CO) = O=C([C@H](C[S+]([O-])CC(=O)[*:3])N[*:1])[*:2]

Key:
Format in all cases: protein-complex assay
[1] = biological target: T1, Integrin alpha-IIb/beta-3 (Homo sapiens, UniProt P05106+P08514); test: Inhibition of Fibrinogen binding to Fibrinogen receptor
T1 sequence (P05106 27-788 limits assumed): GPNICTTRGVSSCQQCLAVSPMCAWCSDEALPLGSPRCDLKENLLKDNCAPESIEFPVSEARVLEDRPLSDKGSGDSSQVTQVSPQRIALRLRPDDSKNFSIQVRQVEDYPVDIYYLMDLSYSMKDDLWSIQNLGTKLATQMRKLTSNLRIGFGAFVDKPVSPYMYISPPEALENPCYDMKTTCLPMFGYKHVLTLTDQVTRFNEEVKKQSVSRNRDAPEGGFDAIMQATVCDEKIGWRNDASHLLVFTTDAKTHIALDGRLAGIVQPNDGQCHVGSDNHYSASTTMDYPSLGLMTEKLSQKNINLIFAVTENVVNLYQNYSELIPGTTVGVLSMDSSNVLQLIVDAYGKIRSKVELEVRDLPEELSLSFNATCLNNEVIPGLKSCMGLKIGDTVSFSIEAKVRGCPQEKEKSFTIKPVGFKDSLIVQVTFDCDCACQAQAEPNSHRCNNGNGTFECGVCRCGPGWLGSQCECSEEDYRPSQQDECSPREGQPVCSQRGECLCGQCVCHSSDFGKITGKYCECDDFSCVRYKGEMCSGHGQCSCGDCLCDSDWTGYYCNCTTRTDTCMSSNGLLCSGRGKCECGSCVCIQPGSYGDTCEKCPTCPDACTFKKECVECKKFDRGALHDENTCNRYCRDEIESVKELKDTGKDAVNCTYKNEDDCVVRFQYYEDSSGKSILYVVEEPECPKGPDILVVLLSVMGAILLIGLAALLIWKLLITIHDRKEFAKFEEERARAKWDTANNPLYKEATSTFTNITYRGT
T1 sequence (P08514 32-887 limits assumed): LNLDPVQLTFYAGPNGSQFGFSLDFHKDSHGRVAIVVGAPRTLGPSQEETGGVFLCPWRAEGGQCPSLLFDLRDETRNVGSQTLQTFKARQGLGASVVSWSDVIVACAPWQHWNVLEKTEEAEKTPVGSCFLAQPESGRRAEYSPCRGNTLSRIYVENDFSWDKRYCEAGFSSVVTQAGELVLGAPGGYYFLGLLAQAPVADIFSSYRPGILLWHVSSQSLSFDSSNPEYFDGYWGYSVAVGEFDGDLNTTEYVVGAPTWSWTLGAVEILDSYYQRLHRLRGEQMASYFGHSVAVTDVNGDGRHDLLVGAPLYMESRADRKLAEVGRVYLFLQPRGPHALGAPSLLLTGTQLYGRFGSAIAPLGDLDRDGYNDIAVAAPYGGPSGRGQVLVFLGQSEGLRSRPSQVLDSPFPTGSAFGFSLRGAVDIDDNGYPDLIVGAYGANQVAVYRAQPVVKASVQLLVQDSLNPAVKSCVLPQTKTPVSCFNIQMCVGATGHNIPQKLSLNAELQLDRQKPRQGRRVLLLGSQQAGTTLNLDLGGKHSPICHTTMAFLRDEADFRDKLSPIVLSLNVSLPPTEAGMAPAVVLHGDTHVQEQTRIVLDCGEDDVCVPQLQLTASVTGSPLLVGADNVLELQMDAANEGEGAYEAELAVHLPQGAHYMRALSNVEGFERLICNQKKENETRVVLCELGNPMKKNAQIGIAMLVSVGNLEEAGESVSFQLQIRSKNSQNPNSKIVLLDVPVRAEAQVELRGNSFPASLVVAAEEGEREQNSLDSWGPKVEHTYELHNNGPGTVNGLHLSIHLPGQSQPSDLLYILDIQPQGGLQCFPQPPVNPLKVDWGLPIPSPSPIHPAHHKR
T1 sequence (P08514 891-1039 limits assumed): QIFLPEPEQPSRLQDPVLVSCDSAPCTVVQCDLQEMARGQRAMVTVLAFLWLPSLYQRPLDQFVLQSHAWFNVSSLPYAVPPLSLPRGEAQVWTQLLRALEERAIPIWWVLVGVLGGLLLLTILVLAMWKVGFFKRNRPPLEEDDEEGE
Summary of the method: (§1)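 Solid-phase ELISA: human fibrinogen (10 µg/mL) coated, BSA-blocked; samples plus purified human platelet GPIIbIIIa (40 µg/mL) incubated 1 h at room temperature. Bound receptor detected with anti-GPIIbIIIa antibody AP3 (1 µg/mL, 1 h), then goat anti-mouse HRP (1 h); OPD/H2O2 at pH 5, stopped with H2SO4, absorbance 492-405 nm. IC50 from four-parameter fit; n ≥ 3.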

[2] = biological target: T1, Integrin alpha-IIb/beta-3; test: The compound was tested for the inhibition of fibrinogen receptor; summary of the method: as §1
[3] = biological target: T1, Integrin alpha-IIb/beta-3; test: Inhibition of Fibrinogen receptor; summary of the method: as §1

SMILES | IC50 [1] [nM] | IC50 [2] [nM] | IC50 [3] [nM]
N=C(N)NCCC[C@@H]1NC(=O)[C@@H](Cc2ccccc2)NC(=O)C[S+]([O-])C[C@@H](C(=O)O)NC(=O)[C@H](CC(=O)O)NC(=O)CNC1=O (some centres undefined) | 33 | 5.6 | –
N=C(N)NCCC[C@H](N)C(=O)NCC(=O)N[C@@H](CC(=O)O)C(=O)N[C@@H](Cc1ccccc1)C(=O)O (H-RGDF-OH) | – | – | 31
N=C(N)NCCC[C@@H]1NC(=O)[C@H](CCCCN)NC(=O)C[S+]([O-])C[C@@H](C(=O)O)NC(=O)[C@H](CC(=O)O)NC(=O)CNC1=O (some centres undefined) (KRGD[Cys(O)(CH2CO)]-OH; lactam N-5) | 14 | 2.6 | –
N=C(N)NCCC[C@@H]1NC(=O)[C@H](CO)NC(=O)C[S+]([O-])C[C@@H](C(=O)O)NC(=O)[C@H](CC(=O)O)NC(=O)CNC1=O (some centres undefined) (SRGD[Cys(O)(CH2CO)]-OH; lactam N-5) | 50 | 8 | –
C[C@@H](O)[C@@H]1NC(=O)C[S+]([O-])C[C@@H](C(=O)O)NC(=O)[C@H](CC(=O)O)NC(=O)CNC(=O)[C@H](CCCN=C(N)N)NC1=O (stereo in doubt; 71A) | – | 1.8 | –
C[C@@H](O)[C@@H]1NC(=O)C[S+]([O-])C[C@@H](C(=O)O)NC(=O)[C@H](CC(=O)O)NC(=O)CNC(=O)[C@H](CCCN=C(N)N)NC1=O (stereo in doubt; 71B) | – | 10 | –
N=C(N)NCCC[C@@H]1NC(=O)[C@H](CCC(=O)O)NC(=O)C[S+]([O-])C[C@@H](C(=O)O)NC(=O)[C@H](CC(=O)O)NC(=O)CNC1=O (stereo in doubt; 73A) | – | 4.7 | –
C[C@@H]1NC(=O)CSC[C@@H](C(=O)O)NC(=O)[C@H](CC(=O)O)NC(=O)CNC(=O)[C@H](CCCNC(=N)N)NC1=O ({CH2CO}-ARGDC-OH; thioether N-5) | – | 2.5 | –
N=C(N)NCCC[C@@H]1NC(=O)CNC(=O)CSC[C@@H](C(N)=O)NC(=O)[C@H](CC(=O)O)NC(=O)CNC1=O ({CH2CO}-GRGDC-NH2; thioether N-5) | – | 12 | –
N=C(N)NCCC[C@@H]1NC(=O)CNC(=O)CSC[C@@H](C(=O)O)NC(=O)[C@H](CC(=O)O)NC(=O)CNC1=O ({CH2CO}-GRGDC-OH; thioether N-5) | – | 4.2 | –
N=C(N)NCCC[C@@H]1NC(=O)[C@H](Cc2ccc(O)cc2)NC(=O)CSC[C@@H](C(N)=O)NC(=O)[C@H](CC(=O)O)NC(=O)CNC1=O ({CH2CO}-YRGDC-NH2; thioether N-5) | – | 2.5 | –
N=C(N)NCCC[C@@H]1NC(=O)[C@H](Cc2ccc(O)cc2)NC(=O)CSC[C@@H](C(=O)O)NC(=O)[C@H](CC(=O)O)NC(=O)CNC1=O ({CH2CO}-YRGDC-OH; thioether N-5) | – | 1.5 | –
C[C@H]1NC(=O)CSC[C@@H](C(=O)O)NC(=O)[C@H](CC(=O)O)NC(=O)CNC(=O)[C@H](CCCNC(=N)N)NC1=O ({CH2CO}-[dA]RGDC-OH; thioether N-5) | – | 9.5 | –
N=C(N)NCCC[C@@H]1NC(=O)[C@@H](CC(N)=O)NC(=O)CSC[C@@H](C(=O)O)NC(=O)[C@H](CC(=O)O)NC(=O)CNC1=O ({CH2CO}-[dN]RGDC-OH; thioether N-5) | – | 35 | –
N=C(N)NCCC[C@@H]1NC(=O)[C@H]2CCCN2C(=O)CSC[C@@H](C(=O)O)NC(=O)[C@H](CC(=O)O)NC(=O)CNC1=O ({CH2CO}-[dP]RGDC-OH; thioether N-5) | – | 11.4 | –
N=C(N)NCCC[C@@H]1NC(=O)[C@@H](Cc2ccc(O)cc2)NC(=O)CSC[C@@H](C(=O)O)NC(=O)[C@H](CC(=O)O)NC(=O)CNC1=O ({CH2CO}-[dY]RGDC-OH; thioether N-5) | – | 20 | –

Continued by falling IC50 [2], values first:

IC50 [1] [nM] | IC50 [2] [nM] | IC50 [3] [nM] | SMILES
– | 132 | – | N=C(N)NCCC[C@@H]1NC(=O)CSC[C@@H](C(=O)O)NC(=O)[C@H](CC(=O)O)NC(=O)CNC1=O ({CH2CO}-RGDC-OH; thioether N-4)
– | 68 | – | N=C(N)NCCC[C@@H]1NC(=O)[C@H](CCC(=O)O)NC(=O)C[S+]([O-])C[C@@H](C(=O)O)NC(=O)[C@H](CC(=O)O)NC(=O)CNC1=O (stereo in doubt; 73B)
16 | 6.6 | – | N=C(N)NCCC[C@@H]1NC(=O)[C@H](Cc2ccccc2)NC(=O)C[S+]([O-])C[C@@H](C(=O)O)NC(=O)[C@H](CC(=O)O)NC(=O)CNC1=O (some centres undefined)
25 | 3.9 | – | CC(C)C[C@@H]1NC(=O)C[S+]([O-])C[C@@H](C(=O)O)NC(=O)[C@H](CC(=O)O)NC(=O)CNC(=O)[C@H](CCCN=C(N)N)NC1=O (some centres undefined) (LRGD[Cys(O)(CH2CO)]-OH; lactam N-5)
4.5 | 2.9 | – | CC(C)[C@@H]1NC(=O)C[S+]([O-])C[C@@H](C(=O)O)NC(=O)[C@H](CC(=O)O)NC(=O)CNC(=O)[C@H](CCCNC(=N)N)NC1=O (some centres undefined) (VRGD[Cys(O)(CH2CO)]-OH; lactam N-5)
– | 2.7 | – | N=C(N)NCCC[C@@H]1NC(=O)[C@H](CC(N)=O)NC(=O)CSC[C@@H](C(=O)O)NC(=O)[C@H](CC(=O)O)NC(=O)CNC1=O ({CH2CO}-NRGDC-OH; thioether N-5)
– | 1 | – | N=C(N)NCCC[C@@H]1NC(=O)[C@@H]2CCCN2C(=O)CSC[C@@H](C(=O)O)NC(=O)[C@H](CC(=O)O)NC(=O)CNC1=O ({CH2CO}-PRGDC-OH; thioether N-5)
